Published values of several laboratories.
Each line is one published result; the experiments were not run side by side.
Effect on: cell growth or viability

CC(C)(C)CNc1nc(-c2cccs2)nc(Cl)c1-c1c(F)cc(C#N)cc1F  CC50 (HEK293; resazurin; 48 h): > 50 µM
NC(=S)NN=Cc1ccc(OC(=O)CN2C(=O)CSC2=O)c(Cl)c1  viability (HEK293; MTT; 50 µg/mL; 24 h): > 70%
CCOC(=O)C1=C(CN2CCC[C@@H]2C(=O)Nc2ccc(B(O)O)cc2)NC(c2nccs2)=N[C@H]1c1ccc(F)cc1Br  CC50 (HePAD38; CCK-8; 6 days): 26.5 µM
C#Cc1cc(F)c(-c2c(Cl)nc(-c3cccs3)nc2NCC2(C)N=N2)c(F)c1  CC50 (HEK293; resazurin; 48 h): > 20 µM
Nc1ccn([C@@H]2O[C@H](CO)[C@@H](O)C2(F)F)c(=O)n1  viability (HEK293; MTT; 0.625 µg/mL; 24 h): 83.8%
CC(C)[C@@H](C)Nc1nc(-c2cccs2)nc(Cl)c1-c1c(F)cc([N+](=O)[O-])cc1F  CC50 (HEK293; resazurin; 48 h): 20.2 µM
CCOc1cc(C=NNC(N)=S)ccc1OC(=O)CN1C(=O)CSC1=O  viability (HEK293; MTT; 40 µg/mL; 24 h): > 70%
CCOC(=O)C1=C(CN2CCC[C@@H]2C(=O)Nc2cccc(B(O)O)c2)NC(c2nccs2)=N[C@H]1c1ccc(F)cc1Br  CC50 (HePAD38; CCK-8; 6 days): 18.4 µM
CCOC(=O)c1cnc2c([N+](=O)[O-])cc(C(F)(F)F)cc2c1NCc1ccc(C(F)(F)F)cc1  CC50 (HEK293; resazurin; 72 h): ~9 µM
Cc1ccc(S(=O)(=O)NNc2ccc([N+](=O)[O-])cc2[N+](=O)[O-])cc1  viability (HEK293; MTT; 62.5 µg/mL): 82.7%
